Test results: ChEMBL document CHEMBL2146456, “Identification and characterization of GABA(A) receptor modulatory diterpenes from Biota orientalis that decrease locomotor activity in mice” (J Nat Prod, 2011)
Calls of active or inactive are those of the source. No cut-off for these calls is given here.

Legend:
Oocyte [1] = experiment: Allosteric modulation of gamma-aminobutyric acid receptor A alpha1beta2gamma2S expressed in Xenopus oocytes assessed as potentiation of GABA-mediated chloride current at 0.1 to 500 uM by voltage clamp analysis relative to control; format: cell-based
Method in brief: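 Two-electrode voltage clamp on Xenopus oocytes injected with α1, β2, γ2S cRNA at a 1:1:10 ratio, recorded on days 1–5 at a holding potential of […]. Bath: 90 mM NaCl, 1 mM KCl, 1 mM MgCl2, 1 mM CaCl2, 5 mM HEPES pH 7.4. Compound was co-applied by fast perfusion with GABA EC5-10 (typically 3–10 μM). Potentiation was calculated as I(GABA+Comp)/IGABA − 1, and concentration-response curves were fitted by nonlinear regression.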

[2] = (§1) Allosteric modulation of gamma-aminobutyric acid receptor A alpha1beta2gamma2S expressed in Xenopus oocytes assessed as potentiation of GABA-mediated chloride current by voltage clamp analysis; format: cell-based; details: Oocyte
Method in brief: (§2)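 Oocytes were injected with α1β2γ2S, α1β3γ2S, α2β2γ2S, α3β2γ2S or α5β2γ2S cRNAs at a 1:1:10 ratio. Two-electrode voltage clamp was run 1–5 days post-injection in HEPES-buffered saline at pH 7.4. Compounds in GABA EC5–10 (3–10 μM) were given by automated fast perfusion: screening at 10 and 100 μM (n = 2), otherwise concentration series. Potentiation = I(GABA+Comp)/IGABA − 1, with nonlinear regression fits.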

Oocyte [3] = experiment: Allosteric modulation of gamma-aminobutyric acid receptor A alpha2beta2gamma2S expressed in Xenopus oocytes assessed as potentiation of GABA-mediated chloride current at 0.1 to 500 uM by voltage clamp analysis relative to control; format: cell-based; method in brief: as §2
Oocyte [4] = experiment: Allosteric modulation of gamma-aminobutyric acid receptor A alpha5beta2gamma2S expressed in Xenopus oocytes assessed as potentiation of GABA-mediated chloride current at 0.1 to 500 uM by voltage clamp analysis relative to control; format: cell-based; method in brief: as §2
Oocyte [5] = experiment: Allosteric modulation of gamma-aminobutyric acid receptor A alpha1beta2gamma2S expressed in Xenopus oocytes assessed as potentiation of GABA-mediated chloride current at 500 uM by voltage clamp analysis relative to control; format: cell-based; method in brief: as §2
Oocyte [6] = experiment: Agonist activity at gamma-aminobutyric acid receptor A alpha3beta2gamma2S expressed in Xenopus oocytes assessed as potentiation of GABA-mediated chloride current by voltage clamp analysis; format: functional, cell-based; method in brief: as §2
Oocyte [7] = experiment: Allosteric modulation of gamma-aminobutyric acid receptor A alpha1beta3gamma2S expressed in Xenopus oocytes assessed as potentiation of GABA-mediated chloride current at 0.1 to 500 uM by voltage clamp analysis relative to control; format: cell-based; method in brief: as §2
Oocyte [8] = experiment: Agonist activity at gamma-aminobutyric acid receptor A alpha2beta2gamma2S expressed in Xenopus oocytes assessed as potentiation of GABA-mediated chloride current by voltage clamp analysis; format: functional, cell-based; method in brief: as §2
Oocyte [9] = experiment: Agonist activity at gamma-aminobutyric acid receptor A alpha1beta2gamma2S expressed in Xenopus oocytes assessed as potentiation of GABA-mediated chloride current by voltage clamp analysis; format: functional, cell-based; method in brief: as §2
Oocyte [10] = experiment: Agonist activity at gamma-aminobutyric acid receptor A alpha1beta3gamma2S expressed in Xenopus oocytes assessed as potentiation of GABA-mediated chloride current by voltage clamp analysis; format: functional, cell-based; method in brief: as §2
Oocyte [11] = experiment: Allosteric modulation of gamma-aminobutyric acid receptor A alpha3beta2gamma2S expressed in Xenopus oocytes assessed as potentiation of GABA-mediated chloride current at 0.1 to 500 uM by voltage clamp analysis relative to control; format: cell-based; method in brief: as §2
Oocyte [12] = experiment: (§3) Allosteric modulation of gamma-aminobutyric acid receptor A alpha1beta3gamma2S expressed in Xenopus oocytes assessed as potentiation of GABA-mediated chloride current by voltage clamp analysis; format: cell-based; method in brief: as §2
[13] = as §3; format: cell-based; details: Oocyte; method in brief: as §2
Oocyte [14] = experiment: Allosteric modulation of gamma-aminobutyric acid receptor A alpha1beta2gamma2S expressed in Xenopus oocytes assessed as potentiation of GABA-mediated chloride current at 30 uM by voltage clamp analysis; format: cell-based; method in brief: as §2
Oocyte [15] = experiment: Allosteric modulation of gamma-aminobutyric acid receptor A alpha1beta2gamma2S expressed in Xenopus oocytes assessed as potentiation of GABA-mediated chloride current at 100 uM by voltage clamp analysis; format: cell-based; method in brief: as §2
Oocyte [16] = experiment: as §1; format: cell-based; method in brief: as §2
Oocyte [17] = experiment: (§4) Allosteric modulation of gamma-aminobutyric acid receptor A alpha2beta2gamma2S expressed in Xenopus oocytes assessed as potentiation of GABA-mediated chloride current by voltage clamp analysis; format: cell-based; method in brief: as §2
[18] = as §4; format: cell-based; details: Oocyte; method in brief: as §2
Oocyte [19] = experiment: Agonist activity at gamma-aminobutyric acid receptor A alpha5beta2gamma2S expressed in Xenopus oocytes assessed as potentiation of GABA-mediated chloride current by voltage clamp analysis; format: functional, cell-based; method in brief: as §2
[20] = target: T1, GABA-A receptor; GABA-A site (alpha1/beta2 interface) (Homo sapiens) (UniProt P14867+P47870); experiment: Allosteric modulation of gamma-aminobutyric acid receptor A alpha1beta2 expressed in Xenopus oocytes assessed as potentiation of GABA-mediated chloride current at 100 uM by voltage clamp analysis; format: cell-based; details: Oocyte
Oocyte [21] = experiment: (§5) Allosteric modulation of gamma-aminobutyric acid receptor A alpha5beta2gamma2S expressed in Xenopus oocytes assessed as potentiation of GABA-mediated chloride current by voltage clamp analysis relative to control; format: cell-based; method in brief: as §2
[22] = as §5; format: cell-based; details: Oocyte; method in brief: as §2
Oocyte [23] = experiment: (§6) Allosteric modulation of gamma-aminobutyric acid receptor A alpha1beta1gamma2S expressed in Xenopus oocytes assessed as potentiation of GABA-mediated chloride current by voltage clamp analysis; format: cell-based
Method in brief: (§7)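 α1β1γ2S cRNAs (3:1:10) injected into Xenopus oocytes and recorded 1–5 days later by two-microelectrode voltage clamp. Bath was 90 mM NaCl, 1 mM KCl, 1 mM MgCl2, 1 mM CaCl2, 5 mM HEPES, pH 7.4. Compound was co-applied by fast perfusion with GABA at EC5–10 (3–10 μM). Enhancement = I(GABA+Comp)/IGABA − 1. Concentration-response curves fitted by nonlinear regression.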

[24] = as §6; format: cell-based; details: Oocyte; method in brief: as §7
[25] = target: T1, GABA-A receptor; GABA-A site (alpha1/beta2 interface) (Homo sapiens); experiment: Allosteric modulation of gamma-aminobutyric acid receptor A alpha1beta2 expressed in Xenopus oocytes assessed as potentiation of GABA-mediated chloride current at 30 uM by voltage clamp analysis; format: cell-based; details: Oocyte
Oocyte [26] = experiment: Allosteric modulation of gamma-aminobutyric acid receptor A alpha1beta1gamma2S expressed in Xenopus oocytes assessed as potentiation of GABA-mediated chloride current at 0.1 to 500 uM by voltage clamp analysis relative to control; format: cell-based; method in brief: as §7
Oocyte [27] = experiment: Agonist activity at gamma-aminobutyric acid receptor A alpha1beta1gamma2S expressed in Xenopus oocytes assessed as potentiation of GABA-mediated chloride current at 300 uM by voltage clamp analysis; format: functional, cell-based; method in brief: as §7
Oocyte [28] = experiment: (§8) Allosteric modulation of gamma-aminobutyric acid receptor A alpha3beta2gamma2S expressed in Xenopus oocytes assessed as potentiation of GABA-mediated chloride current by voltage clamp analysis; format: cell-based; method in brief: as §2
[29] = as §8; format: cell-based; details: Oocyte; method in brief: as §2
Oocyte [30] = experiment: Ratio of isopimaric acid Imax to compound Imax for gamma-aminobutyric acid receptor A alpha1beta3gamma2S expressed in Xenopus oocytes assessed as potentiation of GABA-mediated chloride current at 0.1 to 500 uM by voltage clamp analysis; format: cell-based
Oocyte [31] = experiment: Ratio of isopimaric acid EC50 to compound EC50 for gamma-aminobutyric acid receptor A alpha3beta2gamma2S expressed in Xenopus oocytes assessed as potentiation of GABA-mediated chloride current by voltage clamp analysis; format: cell-based
Oocyte [32] = experiment: Ratio of isopimaric acid Imax to compound Imax for gamma-aminobutyric acid receptor A alpha5beta2gamma2S expressed in Xenopus oocytes assessed as potentiation of GABA-mediated chloride current at 0.1 to 500 uM by voltage clamp analysis; format: cell-based
Mus musculus [33] = experiment: Anxiolytic activity in C57Bl/6N mouse assessed as ambulation distance at 3 mg/kg, ip measured after 30 mins by open field test ( Rvb = 31.8 +/- 1.7 m); format: functional; details: route intraperitoneal
Oocyte [34] = experiment: Ratio of isopimaric acid Imax to compound Imax for gamma-aminobutyric acid receptor A alpha2beta2gamma2S expressed in Xenopus oocytes assessed as potentiation of GABA-mediated chloride current at 0.1 to 500 uM by voltage clamp analysis; format: cell-based
Oocyte [35] = experiment: Ratio of isopimaric acid Imax to compound Imax for gamma-aminobutyric acid receptor A alpha1beta1gamma2S expressed in Xenopus oocytes assessed as potentiation of GABA-mediated chloride current at 0.1 to 500 uM by voltage clamp analysis; format: cell-based
Oocyte [36] = experiment: Ratio of isopimaric acid EC50 to compound EC50 for gamma-aminobutyric acid receptor A alpha1beta1gamma2S expressed in Xenopus oocytes assessed as potentiation of GABA-mediated chloride current by voltage clamp analysis; format: cell-based
Oocyte [37] = experiment: Ratio of isopimaric acid EC50 to compound EC50 for gamma-aminobutyric acid receptor A alpha1beta2gamma2S expressed in Xenopus oocytes assessed as potentiation of GABA-mediated chloride current by voltage clamp analysis; format: cell-based
Oocyte [38] = experiment: Ratio of isopimaric acid EC50 to compound EC50 for gamma-aminobutyric acid receptor A alpha2beta2gamma2S expressed in Xenopus oocytes assessed as potentiation of GABA-mediated chloride current by voltage clamp analysis; format: cell-based
Mus musculus [39] = experiment: Anxiolytic activity in C57Bl/6N mouse assessed as ambulation distance at 30 mg/kg, ip measured after 30 mins by open field test ( Rvb = 31.8 +/- 1.7 m); format: functional; details: route intraperitoneal
Oocyte [40] = experiment: Ratio of isopimaric acid Imax to compound Imax for gamma-aminobutyric acid receptor A alpha1beta2gamma2S expressed in Xenopus oocytes assessed as potentiation of GABA-mediated chloride current at 0.1 to 500 uM by voltage clamp analysis; format: cell-based
Oocyte [41] = experiment: Ratio of isopimaric acid EC50 to compound EC50 for gamma-aminobutyric acid receptor A alpha5beta2gamma2S expressed in Xenopus oocytes assessed as potentiation of GABA-mediated chloride current by voltage clamp analysis; format: cell-based
Oocyte [42] = experiment: Ratio of isopimaric acid EC50 to compound EC50 for gamma-aminobutyric acid receptor A alpha1beta3gamma2S expressed in Xenopus oocytes assessed as potentiation of GABA-mediated chloride current by voltage clamp analysis; format: cell-based
Oocyte [43] = experiment: Ratio of isopimaric acid Imax to compound Imax for gamma-aminobutyric acid receptor A alpha3beta2gamma2S expressed in Xenopus oocytes assessed as potentiation of GABA-mediated chloride current at 0.1 to 500 uM by voltage clamp analysis; format: cell-based

## CCc1cc2c(s1)N(C)C(=O)CN=C2c1ccccc1Cl [CLOTIAZEPAM]
Oocyte [1]
  Imax: 260%
[2]
  EC50: 0.184 µM

## C=C[C@@]1(C)CC[C@H]2C(=CC[C@@H]3[C@]2(C)CCC[C@@]3(C)C(=O)O)C1 [ISOPIMARIC ACID]
Oocyte [3]
  Imax: 1030%
Oocyte [4]
  Imax: 472%
Oocyte [5]
  Imax: 425%
Oocyte [6]
  Activity: inactive
Oocyte [7]
  Imax: 476%
Oocyte [8]
  Activity: inactive
Oocyte [9]
  Activity: inactive
Oocyte [10]
  Activity: inactive
Oocyte [11]
  Imax: 1070%
Oocyte [12]
  Activity: Dose-dependent effect
[13]
  EC50: 257 µM
Oocyte [14]
  Activity: Active
Oocyte [15]
  Activity: Active
Oocyte [16]
  Activity: Dose-dependent effect
[2]
  EC50: 142 µM
Oocyte [17]
  Activity: Dose-dependent effect
[18]
  EC50: 365 µM
Oocyte [19]
  Activity: inactive
[20]
  Activity: Active
Oocyte [21]
  Activity: Dose-dependent effect
[22]
  EC50: 317 µM
Oocyte [23]
  Activity: Dose-dependent effect
[24]
  EC50: 290 µM
[25]
  Activity: Active
Oocyte [26]
  Imax: 716%
Oocyte [27]
  Activity: inactive
Oocyte [28]
  Activity: Dose-dependent effect
[29]
  EC50: 724 µM

## Cc1ncc2n1-c1ccc(Cl)cc1C(c1ccccc1F)=NC2 [MIDAZOLAM]
Oocyte [1]
  Imax: 342%
[2]
  EC50: 0.143 µM

## C=C[C@]1(C)C=C2CC[C@@H]3[C@](C)(CCC[C@@]3(C)C(=O)O)[C@H]2CC1 [SANDARACOPIMARIC ACID]
Oocyte [3]
  Imax: 1090%
Oocyte [4]
  Imax: 513%
Oocyte [30]
  Ratio: 0.92
Oocyte [6]
  Activity: inactive
Oocyte [7]
  Imax: 520%
Oocyte [8]
  Activity: inactive
Oocyte [31]
  Ratio EC50: 12.8
Oocyte [9]
  Activity: inactive
Oocyte [1]
  Imax: 856%
Oocyte [10]
  Activity: inactive
Oocyte [32]
  Ratio: 0.92
Mus musculus [33]
  Activity: 25.1 m
Oocyte [34]
  Ratio: 0.94
Oocyte [11]
  Imax: 1100%
Oocyte [35]
  Ratio: 1.43
Oocyte [12]
  Activity: Dose-dependent effect
[13]
  EC50: 24.9 µM
Oocyte [14]
  Activity: Active
Oocyte [15]
  Activity: Active
Oocyte [16]
  Activity: Dose-dependent effect
[2]
  EC50: 33.3 µM
Oocyte [36]
  Ratio EC50: 6.02
Oocyte [17]
  Activity: Dose-dependent effect
[18]
  EC50: 31.2 µM
Oocyte [19]
  Activity: inactive
[20]
  Activity: Active
Oocyte [37]
  Ratio EC50: 4.25
Oocyte [21]
  Activity: Dose-dependent effect
[22]
  EC50: 40.7 µM
Oocyte [23]
  Activity: Dose-dependent effect
[24]
  EC50: 48.1 µM
Oocyte [38]
  Ratio EC50: 11.7
Mus musculus [39]
  Activity: 22.3 m
[25]
  Activity: Active
Oocyte [40]
  Ratio: 0.5
Oocyte [26]
  Imax: 502%
Oocyte [41]
  Ratio EC50: 7.79
Oocyte [42]
  Ratio EC50: 10.3
Oocyte [27]
  Activity: inactive
Oocyte [28]
  Activity: Dose-dependent effect
[29]
  EC50: 56.6 µM
Oocyte [43]
  Ratio: 0.98

## Cc1nnc2n1-c1ccc(Cl)cc1C(c1ccccc1Cl)=NC2 [TRIAZOLAM]
Oocyte [1]
  Imax: 253%
[2]
  EC50: 0.022 µM
